Values after ≈ are worked out from the molar mass of the structure shown.
Columns and labels:
Format in all cases: functional
[1] = test system: Moraxella catarrhalis; test: Antibacterial activity against Moraxella catarrhalis ATCC 23246 after overnight incubation by broth microdilution method
Method in brief: (§1)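 MIC from a broth microdilution screen against ATCC reference strains, run in cation-adjusted Mueller–Hinton broth. Inocula were made from overnight agar cultures: colonies were suspended in sterile saline to a turbidity equal to a 0.5 McFarland standard. The screen's upper cut-off was […]. Testing conditions were pH 7.4.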

[2] = test system: Streptococcus pneumoniae; test: Antibacterial activity against Streptococcus pneumoniae ATCC 6305 after overnight incubation by broth microdilution method
Method in brief: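 Broth microdilution MIC in cation-adjusted Mueller–Hinton broth supplemented with 5% horse serum. The inoculum was overnight agar colonies suspended in sterile saline to 0.5 McFarland turbidity. The screen cut-off was […]. Testing conditions were pH 7.4.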

[3] = test system: Staphylococcus aureus; test: Antibacterial activity against Staphylococcus aureus ATCC 29213 after overnight incubation by broth microdilution method
Method in brief: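 MIC from a broth microdilution screen in cation-adjusted Mueller–Hinton broth against the ATCC reference strain. The inoculum was colonies from overnight agar culture suspended in sterile saline to a 0.5 McFarland turbidity. The top concentration tested was […]. Testing conditions were pH 7.4.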

[4] = test system: Escherichia coli; test: Antibacterial activity against Escherichia coli ATCC 25922 after overnight incubation by broth microdilution method; method in brief: as §1
[5] = test system: Haemophilus influenzae; test: Antibacterial activity against Haemophilus influenzae ATCC 49247 after overnight incubation by broth microdilution method
Method in brief: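 Broth microdilution MIC run in Haemophilus Test Medium (HTM). The inoculum was overnight agar colonies suspended in sterile saline to 0.5 McFarland turbidity. The upper cut-off was […]. Testing conditions were pH 7.4.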

[6] = test system: Enterococcus faecalis; test: Antibacterial activity against Enterococcus faecalis ATCC 29212 after overnight incubation by broth microdilution method; method in brief: as §1

| Structure (SMILES) | MIC [1] | MIC [2] | MIC [3] | MIC [4] | MIC [5] | MIC [6] |
| --- | --- | --- | --- | --- | --- | --- |
| CC1(C)S[C@@H]2[C@H](N3C(=O)c4ccccc4C3=O)C(=O)N2[C@H]1C(=O)N[C@H](C(=O)OCc1ccccc1)c1ccccc1 | > 128 µg/mL |  |  |  |  |  |
| CC(C)NC(=O)[C@@H]1N2C(=O)[C@@H](N3C(=O)c4ccccc4C3=O)[C@H]2SC1(C)C | > 128 µg/mL |  |  |  |  |  |
| CC1(C)SN([C@H](C(=O)OCc2ccccc2)c2ccccc2)C(=O)[C@@H]1N1C(=O)[C@@H](N2C(=O)c3ccccc3C2=O)[C@@H]1Cl | 64 µg/mL (≈ 106 µM) | 8 µg/mL (≈ 13.2 µM) | 32 µg/mL (≈ 53 µM) | > 128 µg/mL | > 128 µg/mL | 16 µg/mL (≈ 26.5 µM) |
| C[C@@H](C(=O)O)N1SC(C)(C)[C@@H](N2C(=O)[C@@H](N3C(=O)c4ccccc4C3=O)[C@@H]2Cl)C1=O |  |  |  |  |  | > 128 µg/mL |
| CC1(C)SN([C@H](C(=O)O)c2ccccc2)C(=O)[C@@H]1N1C(=O)[C@@H](N2C(=O)c3ccccc3C2=O)[C@@H]1Cl | > 128 µg/mL |  |  |  |  |  |
| C[C@@H](C(=O)OCc1ccccc1)N1SC(C)(C)[C@@H](N2C(=O)[C@@H](N3C(=O)c4ccccc4C3=O)[C@@H]2Cl)C1=O | 32 µg/mL (≈ 59 µM) | 64 µg/mL (≈ 118 µM) | 64 µg/mL (≈ 118 µM) | > 128 µg/mL | > 128 µg/mL | 64 µg/mL (≈ 118 µM) |
| CC1(C)SN(CC(=O)OCc2ccccc2)C(=O)[C@@H]1N1C(=O)[C@@H](N2C(=O)c3ccccc3C2=O)[C@@H]1Cl | 32 µg/mL (≈ 60.6 µM) | 64 µg/mL (≈ 121 µM) | 64 µg/mL (≈ 121 µM) | > 128 µg/mL | > 128 µg/mL | 32 µg/mL (≈ 60.6 µM) |
| CC1(C)SN(CC(=O)O)C(=O)[C@@H]1N1C(=O)[C@@H](N2C(=O)c3ccccc3C2=O)[C@@H]1Cl |  |  |  |  |  | > 128 µg/mL |
| CC(C)N1SC(C)(C)[C@@H](N2C(=O)[C@@H](N3C(=O)c4ccccc4C3=O)[C@@H]2Cl)C1=O | 64 µg/mL (≈ 152 µM) |  |  |  |  |  |
| CC1(C)S[C@@H]2[C@H](N3C(=O)c4ccccc4C3=O)C(=O)N2[C@H]1C(=O)NCC(=O)OCc1ccccc1 | 64 µg/mL (≈ 130 µM) |  |  |  |  |  |
| CC1(C)SN(Cc2ccccc2)C(=O)[C@@H]1N1C(=O)[C@@H](N2C(=O)c3ccccc3C2=O)[C@@H]1Cl | 16 µg/mL (≈ 34 µM) | 64 µg/mL (≈ 136 µM) | 128 µg/mL (≈ 272 µM) | > 128 µg/mL | > 128 µg/mL | 64 µg/mL (≈ 136 µM) |
| CC1(C)S[C@@H]2[C@H](N3C(=O)c4ccccc4C3=O)C(=O)N2[C@H]1C(=O)NCc1ccccc1 | 64 µg/mL (≈ 147 µM) |  |  |  |  |  |
| C[C@H](NC(=O)[C@@H]1N2C(=O)[C@@H](N3C(=O)c4ccccc4C3=O)[C@H]2SC1(C)C)C(=O)OCc1ccccc1 | > 128 µg/mL |  |  |  |  |  |
| CC1(C)S[C@@H]2[C@H](NC(=O)[C@H](N)c3ccc(O)cc3)C(=O)N2[C@H]1C(=O)O [AMOXICILLIN] | 0.5 µg/mL (≈ 1.37 µM) | 4 µg/mL (≈ 10.9 µM) | 1 µg/mL (≈ 2.74 µM) | 0.5 µg/mL (≈ 1.37 µM) | 0.015 µg/mL (≈ 0.041 µM) | 4 µg/mL (≈ 10.9 µM) |
